{"source": "ChEMBL document CHEMBL1649117", "about": "“GRL-02031, a novel nonpeptidic protease inhibitor (PI) containing a stereochemically defined fused cyclopentanyltetrahydrofuran potent against multi-PI-resistant human immunodeficiency virus type 1 in vitro” (Antimicrob Agents Chemother, 2009)", "type_in_all_cases": "functional, organism-based", "key": {"[1]": {"system": "Human immunodeficiency virus 1", "assay": "Antiviral activity against HIV1 NL4-3 harboring L10F/L24I/M46I/L63P/A71V/G73S/V82T amino acid substitution in protease encoding region infected in human MT4 cells assessed as inhibition of p24 Gag protein production selected at 5 uM of indinavir by ELISA", "conditions": "Human immunodeficiency virus 1, NL4-3, MT4", "method_in_brief": "(§1)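 HIV-1NL4-3 (500 TCID50s) was passaged in MT-4 cells, starting at 0.01–0.03 µM PI and raising the drug generally two- to threefold as virus propagated. Cell-free passage used day-7 supernatants. Variants were then tested in MT-4 cells (10^5/ml) with 100 TCID50s, with or without drug, at 37°C. Day-7 p24 Gag was read by chemiluminescent immunoassay; EC50 vs drug-free control; triplicate.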"}, "[2]": {"system": "Human immunodeficiency virus 1", "assay": "Antiviral activity against HIV1 JSL harboring L10I/L24I/L33F/E35D/M36I/N37S/M46L/I54V/R57K/I62V/L63P/A71V/G73S/82A in protease encoding region infected in human PHA-PBC assessed as inhibition of p24 Gag protein production by ELISA", "conditions": "Human immunodeficiency virus 1, JSL", "method_in_brief": "(§2)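 Phytohemagglutinin-stimulated PBMs (10^6/ml) infected with 50 TCID50s of each primary isolate, cultured with or without drug in 10-fold serial dilutions. On day 7, supernatant p24 Gag was measured by automated chemiluminescent enzyme immunoassay. […] Triplicate.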"}, "[3]": {"system": "Human immunodeficiency virus 1", "assay": "Antiviral activity against HIV1 TM harboring L10I/K14R/R41K/M46L/I54V/L63P/A71V/V82A/L90M/I93L in protease encoding region infected in human PHA-PBC assessed as inhibition of p24 Gag protein production by ELISA", "conditions": "Human immunodeficiency virus 1, TM", "method_in_brief": "as §2"}, "[4]": {"system": "Human immunodeficiency virus 1", "assay": "Antiviral activity against HIV1 MOKW infected in human PHA-PBC assessed as inhibition of p24 Gag protein production by ELISA", "conditions": "Human immunodeficiency virus 1, MOKW", "method_in_brief": "as §2"}, "[5]": {"system": "Human immunodeficiency virus", "assay": "Antiviral activity against HIV1 LAI infected in human MT2 cells after 7 days by MTT assay", "conditions": "Human immunodeficiency virus 1, LAI, MT2, 168 h"}, "[6]": {"system": "Human immunodeficiency virus 1", "assay": "Antiviral activity against HIV1 A harboring L10I/I15V/E35D/N37E/K45R/I54V/L63P/A71V/V82T/L90M/I93L/C95F in protease encoding region infected in human PHA-PBC assessed as inhibition of p24 Gag protein production by ELISA", "conditions": "Human immunodeficiency virus 1, A", "method_in_brief": "(§3)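 Phytohemagglutinin-stimulated PBMs (10^6/ml) infected with 50 TCID50s of each primary isolate, cultured with or without drug in 10-fold serial dilutions. On day 7, supernatant p24 Gag was measured by automated chemiluminescent enzyme immunoassay. Triplicate.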"}, "[7]": {"system": "Human immunodeficiency virus 1", "assay": "Antiviral activity against HIV1 NL4-3 harboring L10F/V32I/M46I/I54M//A71V/I84V amino acid substitution in protease encoding region infected in human MT4 cells assessed as inhibition of p24 Gag protein production selected at 5 uM of amprenavir by ELISA", "conditions": "Human immunodeficiency virus 1, NL4-3, MT4", "method_in_brief": "(§4)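 Cell-free passage used day-7 supernatants. Variants were then tested in MT-4 cells (10^5/ml) with 100 TCID50s, with or without drug, at 37°C. Day-7 p24 Gag was read by chemiluminescent immunoassay; EC50 vs drug-free control; triplicate.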"}, "[8]": {"system": "Human immunodeficiency virus 1", "assay": "Antiviral activity against HIV1 MM harboring L10I/K43T/M46L/I54V/L63P/A71V/V82A/L90M/Q92K in protease encoding region infected in human PHA-PBC assessed as inhibition of p24 Gag protein production by ELISA", "conditions": "Human immunodeficiency virus 1, MM", "method_in_brief": "as §2"}, "[9]": {"system": "Human immunodeficiency virus 1", "assay": "Antiviral activity against HIV1 G harboring L10I/V11I/T12E/I15V/L19I/R41K/M46L/L63P/A71T/V82A/L90M in protease encoding region infected in human PHA-PBC assessed as inhibition of p24 Gag protein production by ELISA", "conditions": "Human immunodeficiency virus 1, G", "method_in_brief": "as §2"}, "[10]": {"system": "Human immunodeficiency virus 1", "assay": "Antiviral activity against HIV1 NL4-3 harboring L10F/M46I/I54V/V82A amino acid substitution in protease encoding region infected in human MT4 cells assessed as inhibition of p24 Gag protein production selected at 1 uM of Lopinavir by ELISA", "conditions": "Human immunodeficiency virus 1, NL4-3, MT4", "method_in_brief": "as §4"}, "[11]": {"system": "Human immunodeficiency virus 1", "assay": "Antiviral activity against HIV1 NL4-3 harboring L23I/K43I/M46I/I50L/G51A/A71V amino acid substitution in protease encoding region infected in human MT4 cells assessed as inhibition of p24 Gag protein production selected at 1 uM of atazanavir by ELISA", "conditions": "Human immunodeficiency virus 1, NL4-3, MT4", "method_in_brief": "as §1"}, "[12]": {"system": "Human immunodeficiency virus 1", "assay": "Antiviral activity against HIV1 NL4-3 harboring L10I/G48V/I54V/L90M amino acid substitution in protease encoding region infected in human MT4 cells assessed as inhibition of p24 Gag protein production selected at 5 uM of saquinavir by ELISA", "conditions": "Human immunodeficiency virus 1, NL4-3, MT4", "method_in_brief": "as §1"}, "[13]": {"system": "Human immunodeficiency virus 1", "assay": "Antiviral activity against HIV1 B harboring L10I/I15V/E35D/N37E/K45R/I54V/L63P/A71V/V82T/L90M/I93L/C95F in protease encoding region infected in human PHA-PBC assessed as inhibition of p24 Gag protein production by ELISA", "conditions": "Human immunodeficiency virus 1, B", "method_in_brief": "as §2"}, "[14]": {"system": "Human immunodeficiency virus 1", "assay": "Antiviral activity against HIV1 NL4-3 harboring M46I/V82F/I84V amino acid substitution in protease encoding region infected in human MT4 cells assessed as inhibition of p24 Gag protein production selected at 5 uM of ritonavir by ELISA", "conditions": "Human immunodeficiency virus 1, NL4-3, MT4", "method_in_brief": "as §1"}, "[15]": {"system": "Human immunodeficiency virus 1", "assay": "Antiviral activity against HIV1 ERS104pre infected in human PHA-PBC assessed as inhibition of p24 Gag protein production by ELISA", "conditions": "Human immunodeficiency virus 1, ERS104pre", "method_in_brief": "as §3"}, "[16]": {"system": "Human immunodeficiency virus 1", "assay": "Antiviral activity against HIV1 NL4-3 harboring L10F/L33F/M46I/I47V/Q58E/V82I/I84V/I85V amino acid substitution in protease encoding region infected in human MT4 cells assessed as inhibition of p24 Gag protein production selected at 5 uM of GRL-02031 by ELISA", "conditions": "Human immunodeficiency virus 1, NL4-3, MT4", "method_in_brief": "as §4"}, "[17]": {"system": "Human immunodeficiency virus 1", "assay": "Antiviral activity against HIV1 NL4-3 harboring L10F/D30N/K45I/A71V/T74S amino acid substitution in protease encoding region infected in human MT4 cells assessed as inhibition of p24 Gag protein production selected at 5 uM of nelfinavir by ELISA", "conditions": "Human immunodeficiency virus 1, NL4-3, MT4", "method_in_brief": "as §1"}, "[18]": {"system": "Human immunodeficiency virus 1", "assay": "Antiviral activity against HIV1 NL4-3 infected in human MT4 cells assessed as inhibition of p24 gag protein production by ELISA", "conditions": "Human immunodeficiency virus 1, NL4-3, MT4", "method_in_brief": "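MT-4 cells (10^5/ml) were infected with 100 TCID50s of HIV-1 and cultured at 37°C with or without various drug concentrations. On day 7, supernatant p24 Gag was measured by automated chemiluminescent enzyme immunoassay. […] Assays were run in triplicate.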"}, "[19]": {"system": "Human immunodeficiency virus 1", "assay": "Antiviral activity against HIV1 C harboring L10I/I15V/K20R/L24I/M36I/M46L/I54V/I62V/L63P/K70Q/V82A/L89M in protease encoding region infected in human PHA-PBC assessed as inhibition of p24 Gag protein production by ELISA", "conditions": "Human immunodeficiency virus 1, C", "method_in_brief": "as §2"}}}
{"smiles": "CC(C)c1nc(CN(C)C(=O)N[C@H](C(=O)N[C@@H](Cc2ccccc2)C[C@H](O)[C@H](Cc2ccccc2)NC(=O)OCc2cncs2)C(C)C)cs1", "note": "[RITONAVIR]", "values": [{"measurement": "EC50", "setting": "[1]", "result": "> 1000", "unit": "nM"}, {"measurement": "EC50", "setting": "[2]", "result": "> 1000", "unit": "nM"}, {"measurement": "EC50", "setting": "[3]", "result": "> 1000", "unit": "nM"}, {"measurement": "EC50", "setting": "[4]", "result": 36, "unit": "nM"}, {"measurement": "EC50", "setting": "[5]", "result": 38, "unit": "nM"}, {"measurement": "EC50", "setting": "[6]", "result": "> 1000", "unit": "nM"}, {"measurement": "EC50", "setting": "[7]", "result": "> 1000", "unit": "nM"}, {"measurement": "EC50", "setting": "[8]", "result": "> 1000", "unit": "nM"}, {"measurement": "EC50", "setting": "[9]", "result": "> 1000", "unit": "nM"}, {"measurement": "EC50", "setting": "[10]", "result": "> 1000", "unit": "nM"}, {"measurement": "EC50", "setting": "[11]", "result": 140, "unit": "nM"}, {"measurement": "EC50", "setting": "[12]", "result": "> 1000", "unit": "nM"}, {"measurement": "EC50", "setting": "[13]", "result": "> 1000", "unit": "nM"}, {"measurement": "EC50", "setting": "[14]", "result": "> 1000", "unit": "nM"}, {"measurement": "EC50", "setting": "[15]", "result": 36, "unit": "nM"}, {"measurement": "EC50", "setting": "[16]", "result": 260, "unit": "nM"}, {"measurement": "EC50", "setting": "[17]", "result": 80, "unit": "nM"}, {"measurement": "EC50", "setting": "[18]", "result": 21, "unit": "nM"}, {"measurement": "EC50", "setting": "[19]", "result": "> 1000", "unit": "nM"}]}
